Screens from PubChem.
Mdm2 ligase inh: Mdm2 E3 ligase (human) inhibition; Q00987; cell-based MDM2 ubiquitination luciferase reporter, 2 h; 0 = plate control, 100 = twice control, blank-subtracted; signal enhancement, % at 5 µM; actives 0.11% (n = 210,000); AID 1230;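 active = signal enhancement of 30% or more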;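 also: luminescence tracks abundance of the self-degrading MDM2-luciferase fusion protein; higher signal means inhibition of MDM2 E3 ligase activity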
Target sequence (Q00987 whole entry, looked up, the tested form may be a part): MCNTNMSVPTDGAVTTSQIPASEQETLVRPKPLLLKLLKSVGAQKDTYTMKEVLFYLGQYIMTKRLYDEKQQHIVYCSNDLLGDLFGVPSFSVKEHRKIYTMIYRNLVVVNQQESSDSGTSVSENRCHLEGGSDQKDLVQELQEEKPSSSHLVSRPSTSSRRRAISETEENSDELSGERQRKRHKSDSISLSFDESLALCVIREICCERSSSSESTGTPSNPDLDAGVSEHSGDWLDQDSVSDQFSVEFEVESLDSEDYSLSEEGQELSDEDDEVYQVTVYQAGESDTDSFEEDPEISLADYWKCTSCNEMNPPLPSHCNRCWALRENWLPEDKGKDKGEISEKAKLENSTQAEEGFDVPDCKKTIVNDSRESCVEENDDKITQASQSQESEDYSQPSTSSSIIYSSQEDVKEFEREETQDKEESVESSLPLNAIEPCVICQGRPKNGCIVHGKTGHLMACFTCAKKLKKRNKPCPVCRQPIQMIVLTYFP
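Buffer or medium: Cells held in DMEM | Assay system: Stable mammalian line carrying autodegrading MDM2–luciferase fusion reporter | Quantity: 2000 cells/well | Times: 4 h settle plus 2 h compound, 37 °C | Doses: One concentration, 5 µM, with 0.2% DMSO | Technique: Luminescence with SteadyLite reagent, 15 min at room temperature | Benchmarks: Plate controls and plate blanks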
STAT1 act: activators of IFN-gamma induced STAT1 signaling. NIH 3T3 STAT1-luciferase reporter, luminescence; 100% = IFN-gamma alone, no compound. activation (% of control), % at 5.5 µM. actives 2.6% (n = 200,000). AID 932;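 active = activation above the screen-wide mean activation plus 3 SD, cut at about 130% in these data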;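 also: raw ratio to IFN-gamma control signal so 100% means no change and 0% no light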
APP 5'UTR act: APP 5'UTR luciferase reporter activation; SH-SY5Y APP 5'UTR luciferase reporter, luminescence; zero percent = DMSO vehicle wells; activation, % at 2 µM; actives 1% (n = 190,000); AID 1276;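 active = activation above a set limit, based on mean plus 3 SD of controls, cut at about 140% in these data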
NF-kB expr up: compounds increasing NF-kB expression in human neuronal cells. NF-kB reporter expression; active compounds read high. fold change at 12.5 µM. actives 1.6% (n = 190,000); in the data active = fold change above about 3.3
AHR activator: human AHR activation; activation, % at 5 µM; AHR-responsive luciferase reporter cells, luminescence; actives 2.5% (n = 320,000); AID 2796; P35869; in the data active = activation above about 47%;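 also: 0% = vehicle wells and 100% = reference agonist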
PERK inhibitor: inhibitors of human PERK kinase; CHO PERK-DD fusion, SEAP luminescence translation reporter; inhibition, % at 5.6 µM; actives 0.17% (n = 220,000); AID 1416;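 active = inhibition above the mean inhibition of all tested compounds plus 3 SD, set separately per screening campaign, cut at about 2.9% in these data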;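 also: PERK kinase domain activated by AP20187 dimerizer at 100 nM; 0% = DMSO with dimerizer and 100% = rapamycin at 8.4 µM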
* marks the source's active call; other numbers are inactive results; . = not tested or not shown. Compounds with a hit are over-represented: about 4.5% of the library has one in this group of screens.

SMILES | Mdm2 ligase inh | STAT1 act | APP 5'UTR act | NF-kB expr up | AHR activator | PERK inhibitor
O=C(Nc1cccc(C(=O)NC2CCCC2)c1)c1ccccc1 | . | . | . | . | 11 | .
O=C(N/N=C/c1c[nH]c2ccccc12)c1ccc2c(c1)OCCO2 | -25 | . | . | . | 48* | 2
CS(=O)(=O)c1ccc2nc(NC(=O)C3CCCO3)sc2c1 (stereo unspecified) | 0 | 124 | 32 | 0.98 | 10 | 1
CCCCCCC(=O)Nc1nc(C)c(-c2csc(Nc3ccccc3OC)n2)s1 | 2 | 110 | 8 | 1 | 69* | -1
CCn1nc(CC(C)C)cc1C(=O)N1CCCC(Nc2ccc(OC)cc2)C1 (stereo unspecified) | . | . | . | . | 1 | .
Cc1ccccc1-c1nnc(SCc2ccccc2)o1 | 17 | 132* | 44 | 2.9 | -4 | 0
CC1CN(C(=S)Nc2cccc(Cl)c2Cl)CC(C)O1 (stereo unspecified) | . | . | . | . | 5 | .
N#Cc1ccc(CN2C=NS(=O)(=O)c3ccccc32)cc1 | . | . | . | . | 2 | .
CC(C)Oc1cccc(C(=O)NC(=S)Nc2ccccc2)c1 | -24 | 145* | 75 | 2.1 | 5 | 0
Cc1ccc(NS(=O)(=O)c2ccc(C(=O)NCc3ccc(S(N)(=O)=O)cc3)cc2)cc1 | . | . | . | . | 1 | .
CC(C)CN(C(=O)COC(=O)c1nc(Cl)ccc1Cl)c1c(N)n(Cc2ccccc2)c(=O)[nH]c1=O | . | . | . | . | -2 | .
Cn1nc(C(=O)Nc2ccc(Cl)cc2)cc1C(=O)Nc1ccc(Cl)cc1 | . | . | . | . | 72* | .
Cc1cc(C)n2ncc(C(=O)Nc3ccc4c(c3)OCO4)c2n1 | . | 103 | 1 | 1.4 | 73* | 0
COCCNC(=S)NNC(=O)c1ccc(-n2cnnn2)cc1 | -10 | 107 | 9 | 1.1 | -3 | 0
Cc1ccc2nc(-c3ccc(NC(=O)COC(=O)c4ccco4)cc3)sc2c1 | -38 | 141* | 148* | 4.3* | -9 | 0
COc1cc(OC)cc(-c2cc(N)n(S(=O)(=O)Cc3ccccc3)n2)c1 | -4 | 102 | 13 | 0.71 | 63* | 0
CCOC(=O)c1c(-c2ccccc2)oc2ccc(OCC(O)CNCCN(C)C)cc12 (stereo unspecified) | . | . | . | . | 2 | .
Brc1ccc(-c2nc(-c3cccnc3)no2)o1 | -13 | 132* | 38 | 1.2 | 63* | 2
O=C(CSc1n[nH]c(-c2cccs2)n1)NCc1ccc2c(c1)OCO2 | -3 | 101 | -10 | 1.1 | 58* | 2
Cn1nc(-c2ccc(Cl)cc2)c2cc(C(=O)N3CCCC3)sc21 | -16 | 75 | -5 | 0.89 | 50* | 0
Cc1ccc(C(=O)Nc2ccc3c(c2)nc2n3CCSC2)cc1 | -50 | 148* | 169* | 5.4* | -7 | 0
Cc1ccc(Cl)cc1Nc1nc(-c2sc(NC(=O)c3ccccc3)nc2C)cs1 | -10 | 109 | 13 | 1.1 | 36 | -1
COC(=O)c1oc2ccccc2c1N | -9 | 111 | 27 | 1.1 | 77* | 1
c1coc(CNc2nc(-c3cccs3)cs2)c1 | -6 | 127 | 40 | 2.5 | 11 | 0
O=C(COc1ccccc1)Nc1c2c(nn1-c1ccccc1)CS(=O)C2 (stereo unspecified) | . | . | . | . | 56* | .
SMILES | Mdm2 ligase inh | STAT1 act | APP 5'UTR act | NF-kB expr up | AHR activator | PERK inhibitor
Cc1cc(Nc2cccc(Cl)c2)nc(N2CCOCC2)n1 | 3 | 100 | 9 | 0.86 | 52* | -1
CCOc1ccc(NC(=O)COC(=O)CN2CCCCCC2=O)cc1 | . | . | . | . | 0 | .
O=C(Nc1ccc(Nc2ccccc2)cc1)c1ccc(Cl)cc1 | . | . | . | . | -8 | .
N#C/C(=C/c1cccnc1)c1ccccc1 | . | . | . | . | -9 | .
COc1ccc(CCn2c(C)nc3c(c(=O)c4ccccc4n3C)c2=O)cc1 | -14 | 117 | -1 | 1.8 | 29 | -1
Cc1cc(Cl)c2oc(C(=O)N(C)CCc3cnn(C)c3)c(C)c2c1 | . | . | . | . | 8 | .
Cc1csc(NC(=O)c2cc3c(s2)CCCCC3)n1 | -82 | 38 | 129 | 1.3 | -11 | -1
CCCCOc1ccc(-c2cn3ccccc3n2)cc1[N+](=O)[O-] | 5 | 132* | 134 | 4.6* | -5 | -1
CC(=O)c1ccc(N/C=C\C(=O)c2ccc(C)cc2)cc1 | -5 | 148* | 127 | 1 | 7 | 1
O=C(NCCc1ccccc1)C1CCC(CNS(=O)(=O)c2ccc(F)cc2)CC1 (stereo unspecified) | . | . | . | . | 2 | .
CC(=O)Nc1ccc(NC(=S)NC(=O)c2oc3ccccc3c2C)cc1 | -1 | 102 | 7 | 1.2 | 18 | 0
COc1ccc(/C=N/NC(=O)c2ccoc2C)cc1O | 0 | 122 | 29 | 1.6 | 6 | 0
Cc1ccc(NC(=O)c2ccc(Cl)c(S(=O)(=O)NCc3ccco3)c2)c(O)c1 | . | . | . | . | 56* | .
Nc1ccccc1SCc1ccccc1Cl | -3 | . | . | . | 67* | 1
COc1cccc(-c2nn(C)c3sc(C(=O)NCCCN(C)Cc4ccccc4)cc23)c1 | . | . | . | . | 13 | .
Cc1cc(C)n2nc(C(=O)OCC(=O)NNC(=O)c3ccccc3)nc2n1 | . | . | . | . | -1 | .
O=c1c2ccccc2cnn1Cc1n[nH]c(=S)n1-c1ccc(Cl)cc1 | . | 101 | -11 | 0.9 | -1 | 0
O=C(Nc1nc(-c2ccccn2)cs1)c1ccco1 | 1 | 111 | -32 | 1.9 | 20 | 0
O=C1c2ccccc2NC(c2ccccc2Cl)N1N=C1CCCCCC1 (stereo unspecified) | -4 | 139* | 44 | 1.7 | 17 | 1
CCOc1ccc(C(C)=O)cc1COC(=O)c1cccnc1SC | -10 | 88 | -7 | 1.4 | -1 | 0
O=C(CSc1ccc2ccccc2n1)c1ccccc1 | -11 | . | . | . | 68* | 1
O=C(NCCN1CCN(c2ccccc2)CC1)c1cccn2c(=O)c3cc(Cl)ccc3nc12 | -3 | 100 | 10 | 1.1 | 94* | 0
Cc1ccc(NC(=O)c2ccco2)cc1C | -19 | 132* | 105 | 2.4 | 7 | 1
COc1cccc(/C=N/NC(=S)Nc2cccnc2)c1 | -6 | 107 | 44 | 1.8 | 58* | 0
CC(/C=N/Nc1ccc2nncn2n1)=C\c1ccccc1 | -12 | . | . | . | 0 | 0
SMILES | Mdm2 ligase inh | STAT1 act | APP 5'UTR act | NF-kB expr up | AHR activator | PERK inhibitor
CC(=O)Nc1cccc(NC(=O)c2ccco2)c1 | -5 | 103 | 8 | 0.87 | 7 | 1
CCOc1cc(C(=O)Nc2ccc3c(c2)OCO3)ccc1OC(F)F | -1 | 101 | 26 | 1.3 | 51* | 0
Cc1ccc(C(=O)c2c3ccc(C(F)(F)F)cc3nn2CCC(N)=O)cc1 | . | . | . | . | 65* | .
CCOC(=O)c1sc(NC(=O)Nc2cccc(Cl)c2)cc1C | -3 | 117 | 105 | 1.1 | 6 | -1
COc1ccc(-c2nnc(SCc3ccccc3F)o2)cc1 | -30 | 142* | 157* | 7.7* | 10 | 1
Cc1ccc2nc(SC(C(=O)Nc3ccc(F)cc3)c3ccccc3)[nH]c2c1 (stereo unspecified) | . | 91 | 2 | 1.3 | 79* | -1
CC1CCN(S(=O)(=O)c2ccc(C(=O)N3CCOCC3)cc2)CC1 | . | . | . | . | 0 | .
O=c1[nH][nH]c(C(F)(F)F)c1C=Nc1ccccc1Cl | -5 | 101 | 0 | 1.3 | 0 | 1
CCN1C(=O)CSC1=Nc1cccc(C(=O)O)c1 | . | . | . | . | 2 | .
Cc1cc(C)c(NC(=O)Nc2ccc3c(c2)OCO3)c(C)c1 | . | . | . | . | 51* | .
